Assay results taken from PMC5430754 (Acta Pharmaceutica Sinica. B, 2017).
Where two headings read alike, the source gives them in different places.

How the values were obtained:
sucrase = sucrase (Rattus norvegicus, UniProt P23739); assay: α-glucosidase; type: biochemical; details: for Sucrase Inhibition (%): at the concentration of 10^—5 mol/L
maltase = assay: α-glucosidase; type: biochemical, Rat; details: for Maltase Inhibition (%): at the concentration of 10^—5 mol/L; for IC50: read-out: Maltase IC50, isolated compounds
Outline: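 Rat small-intestinal brush-border membrane vesicles, suspended in 0.1 mol/L phosphate buffer pH 6.0, served as the α-glucosidase source. Enzyme, substrate and test compound were incubated in the same buffer for 30 min at 37 °C. The reaction was stopped by heating to 80–85 °C for 3 min. Released glucose was measured by the glucose oxidase method. Triplicates at five concentrations gave IC50 from dose–response curves; % inhibition was measured at 10⁻⁵ mol/L.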

[1] = target: T1, porcine pancreatic lipase (Sus scrofa, UniProt P00591); assay: lipase inhibitory activity; type: biochemical; details: for Lipase Inhibition (%): at the concentration of 10^—5 mol/L; for inhibition at 10 µM: 1 h, read-out: Lipase Inhibition (%)
T1 sequence (P00591 1-450): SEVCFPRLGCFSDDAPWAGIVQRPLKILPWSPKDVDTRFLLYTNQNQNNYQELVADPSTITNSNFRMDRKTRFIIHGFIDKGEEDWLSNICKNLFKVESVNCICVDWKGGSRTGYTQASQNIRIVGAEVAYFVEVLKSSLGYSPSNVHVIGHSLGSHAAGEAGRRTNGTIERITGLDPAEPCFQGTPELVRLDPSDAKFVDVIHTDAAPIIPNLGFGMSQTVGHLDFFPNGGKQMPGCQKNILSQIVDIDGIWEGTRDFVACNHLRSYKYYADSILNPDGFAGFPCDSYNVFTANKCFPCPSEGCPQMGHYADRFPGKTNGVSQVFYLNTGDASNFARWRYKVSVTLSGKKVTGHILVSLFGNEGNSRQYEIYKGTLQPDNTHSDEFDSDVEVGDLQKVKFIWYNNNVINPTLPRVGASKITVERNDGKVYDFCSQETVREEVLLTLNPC

[2] = read-out: Sucrase IC50, isolated compounds

sucrase, sequence (P23739 whole entry): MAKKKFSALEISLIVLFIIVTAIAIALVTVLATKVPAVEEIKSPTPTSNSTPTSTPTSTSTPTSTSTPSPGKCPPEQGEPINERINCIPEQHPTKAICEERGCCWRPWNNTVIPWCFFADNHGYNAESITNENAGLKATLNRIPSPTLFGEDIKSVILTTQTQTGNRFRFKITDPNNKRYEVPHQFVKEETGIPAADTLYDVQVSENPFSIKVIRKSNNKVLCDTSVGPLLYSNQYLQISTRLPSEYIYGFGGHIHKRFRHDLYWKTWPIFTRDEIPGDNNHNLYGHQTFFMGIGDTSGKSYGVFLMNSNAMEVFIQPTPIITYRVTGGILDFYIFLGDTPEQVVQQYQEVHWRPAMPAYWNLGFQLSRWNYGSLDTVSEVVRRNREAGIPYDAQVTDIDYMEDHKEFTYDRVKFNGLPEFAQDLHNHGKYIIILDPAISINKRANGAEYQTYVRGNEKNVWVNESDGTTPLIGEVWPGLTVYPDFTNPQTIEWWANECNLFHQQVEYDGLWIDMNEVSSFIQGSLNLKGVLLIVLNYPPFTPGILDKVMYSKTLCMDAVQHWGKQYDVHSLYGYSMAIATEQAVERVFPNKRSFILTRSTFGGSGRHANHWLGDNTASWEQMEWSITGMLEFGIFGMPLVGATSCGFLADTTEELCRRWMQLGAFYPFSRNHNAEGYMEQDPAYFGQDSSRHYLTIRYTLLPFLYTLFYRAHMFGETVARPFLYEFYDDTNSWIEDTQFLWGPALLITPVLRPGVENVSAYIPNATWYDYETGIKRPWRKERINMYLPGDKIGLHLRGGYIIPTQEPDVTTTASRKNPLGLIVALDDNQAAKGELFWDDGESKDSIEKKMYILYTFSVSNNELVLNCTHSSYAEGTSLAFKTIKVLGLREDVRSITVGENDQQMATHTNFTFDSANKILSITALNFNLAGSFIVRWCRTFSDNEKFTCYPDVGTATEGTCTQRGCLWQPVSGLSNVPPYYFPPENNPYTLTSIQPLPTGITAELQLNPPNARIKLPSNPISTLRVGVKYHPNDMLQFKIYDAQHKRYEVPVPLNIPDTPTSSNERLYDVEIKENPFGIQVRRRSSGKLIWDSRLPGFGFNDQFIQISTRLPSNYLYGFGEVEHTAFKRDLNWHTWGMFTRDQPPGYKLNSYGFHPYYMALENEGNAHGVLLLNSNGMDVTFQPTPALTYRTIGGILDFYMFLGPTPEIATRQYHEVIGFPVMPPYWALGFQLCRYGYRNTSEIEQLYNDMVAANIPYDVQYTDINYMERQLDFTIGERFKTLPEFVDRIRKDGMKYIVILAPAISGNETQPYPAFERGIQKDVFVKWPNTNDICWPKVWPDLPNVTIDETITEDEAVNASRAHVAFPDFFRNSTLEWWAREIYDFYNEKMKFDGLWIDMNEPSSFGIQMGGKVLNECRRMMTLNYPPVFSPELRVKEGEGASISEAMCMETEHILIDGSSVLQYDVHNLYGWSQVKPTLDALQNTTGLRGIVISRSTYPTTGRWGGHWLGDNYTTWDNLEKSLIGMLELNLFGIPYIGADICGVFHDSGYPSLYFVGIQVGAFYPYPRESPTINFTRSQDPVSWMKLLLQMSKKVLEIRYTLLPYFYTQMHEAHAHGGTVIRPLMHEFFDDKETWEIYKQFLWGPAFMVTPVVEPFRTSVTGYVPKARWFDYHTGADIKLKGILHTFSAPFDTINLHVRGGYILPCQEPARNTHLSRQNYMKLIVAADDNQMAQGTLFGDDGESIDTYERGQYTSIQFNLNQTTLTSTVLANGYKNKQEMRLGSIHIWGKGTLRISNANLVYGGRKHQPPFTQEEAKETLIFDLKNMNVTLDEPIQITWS

| Sucrase Inhibition (%) (sucrase) | Maltase Inhibition (%) (maltase) | IC50 (maltase) | Lipase Inhibition (%) [1] | IC50 (sucrase; [2]) | IC50 ([1]; read-out: Lipase IC50, isolated compounds) | IC50 (sucrase) | inhibition at 10 µM (sucrase; 0.5 h, read-out: Sucrase Inhibition (%)) | IC50 [1] | inhibition at 10 µM [1] | Structure (SMILES) |
| --- | --- | --- | --- | --- | --- | --- | --- | --- | --- | --- |
| 45.4% | 71.8% | 49.7 µM | 42.6% |  |  |  |  |  |  | O=C(/C=C\c1ccc(O)cc1)O[C@@H]1Cc2c(O)cc(O)cc2O[C@@H]1c1ccc(O)c(O)c1 [Compound 1, (–)-epicatechin-3-O-(Z)-coumarate] |
| 64.5% |  |  | 36.3% | 107 µM |  |  |  |  |  | O=C(/C=C/c1ccc(O)c(O)c1)O[C@@H]1Cc2c(O)cc(O)cc2O[C@@H]1c1ccc(O)c(O)c1 [Compound 3, (–)-epicatechin-3-O-(E)-caffeate] |
|  | 92.0% | 200 µM |  |  |  | 74.6 µM | 90.4% | 20.4 µM | 92.1% | O=C1c2c(O)cc(O)cc2O[C@H](c2cc(O)c(O)c(O)c2)[C@H]1O [Compound 5, ampelopsin] |

Continued, compound first:

| Structure (SMILES) | Sucrase Inhibition (%) (sucrase) | Maltase Inhibition (%) (maltase) | IC50 (maltase) | Lipase Inhibition (%) [1] | IC50 (sucrase; [2]) | IC50 ([1]; read-out: Lipase IC50, isolated compounds) | IC50 (sucrase) | inhibition at 10 µM (sucrase; 0.5 h, read-out: Sucrase Inhibition (%)) | IC50 [1] | inhibition at 10 µM [1] |
| --- | --- | --- | --- | --- | --- | --- | --- | --- | --- | --- |
| O=C(/C=C/c1ccc(O)cc1)O[C@@H]1Cc2c(O)cc(O)cc2O[C@@H]1c1ccc(O)c(O)c1 [Compound 2, (–)-epicatechin-3-O-(E)-coumarate] | 71.3% |  |  | 41.6% | 62.1 µM |  |  |  |  |  |
| Oc1cc(O)c2c(c1)O[C@H](c1ccc(O)c(O)c1)[C@@H](O)C2 [Compound 4, (+)-catechin] | 21.5% | 16.1% |  | 64.9% |  | 39.7 µM |  |  |  |  |
| Oc1cc(O)c2c(c1)O[C@H](c1ccc(O)c(O)c1)[C@H](O)C2 [Compound 6, (–)-epicatechin] |  | 48.5% |  |  |  |  |  |  | 32.2 µM | 70.4% |
